According to ChEMBL document CHEMBL1153763, “Discovering a new analogue of thalidomide which may be used as a potent modulator of TNF-alpha production” (Eur J Med Chem, 2009):

What follows are compounds tested on HT-29 (assay: Cytotoxicity against human HT-29 cells by MTT assay). Settings: not given.
Format: functional, cell-based

Structure (SMILES) | IC50 [µM]
CN(C)CCN1C(=O)CCC(N2C(=O)c3ccccc3C2=O)C1=O (configuration not stated) | > 50
CN(C)CCN1C(=O)CCC(n2c(=O)c3cc4c(=O)n(C5CCC(=O)N(CCN(C)C)C5=O)c(=O)c4cc3c2=O)C1=O (configuration not stated) | > 50
CN(CCN1C(=O)CCC(N2C(=O)c3ccccc3C2=O)C1=O)CCN1C(=O)CCC(N2C(=O)c3ccccc3C2=O)C1=O (configuration not stated) | > 50
O=C1CCC(N2C(=O)c3cccc4cc([N+](=O)[O-])cc(c34)C2=O)C(=O)N1 (configuration not stated) | > 50
CN(C)CCN1C(=O)CCC(N2C(=O)c3cccc4cccc(c34)C2=O)C1=O (configuration not stated) | > 50
CN(C)CCN1C(=O)CCC(N2C(=O)c3cccc4cc([N+](=O)[O-])cc(c34)C2=O)C1=O (configuration not stated) | > 50
Nc1cc2c3c(cccc3c1)C(=O)N(C1CCC(=O)NC1=O)C2=O (configuration not stated) | > 50
NC(=O)CCC(C(=O)O)N1C(=O)c2cc3ccccc3cc2C1=O (configuration not stated) | > 50
NC(=O)CCC(C(=O)O)N1C(=O)c2ccc3ccccc3c2C1=O (configuration not stated) | > 50
CN(C)CCN1C(=O)CCC(N2C(=O)c3cccc4cc(N)cc(c34)C2=O)C1=O (configuration not stated) | > 50
CN(C)CCN1C(=O)CCC(N2C(=O)c3cc4ccccc4cc3C2=O)C1=O (configuration not stated) | > 50

What follows are compounds tested on DLD-1 (assay: Cytotoxicity against human DLD1 cells by MTT assay). Settings: not given.
Format: functional, cell-based

Structure (SMILES) | IC50 [µM]
CN(C)CCN1C(=O)CCC(N2C(=O)c3ccccc3C2=O)C1=O (configuration not stated) | > 50
CN(C)CCN1C(=O)CCC(n2c(=O)c3cc4c(=O)n(C5CCC(=O)N(CCN(C)C)C5=O)c(=O)c4cc3c2=O)C1=O (configuration not stated) | > 50
CN(CCN1C(=O)CCC(N2C(=O)c3ccccc3C2=O)C1=O)CCN1C(=O)CCC(N2C(=O)c3ccccc3C2=O)C1=O (configuration not stated) | > 50
O=C1CCC(N2C(=O)c3cccc4cc([N+](=O)[O-])cc(c34)C2=O)C(=O)N1 (configuration not stated) | > 50
CN(C)CCN1C(=O)CCC(N2C(=O)c3cccc4cccc(c34)C2=O)C1=O (configuration not stated) | > 50
CN(C)CCN1C(=O)CCC(N2C(=O)c3cccc4cc([N+](=O)[O-])cc(c34)C2=O)C1=O (configuration not stated) | > 50
Nc1cc2c3c(cccc3c1)C(=O)N(C1CCC(=O)NC1=O)C2=O (configuration not stated) | > 50
NC(=O)CCC(C(=O)O)N1C(=O)c2cc3ccccc3cc2C1=O (configuration not stated) | > 50
NC(=O)CCC(C(=O)O)N1C(=O)c2ccc3ccccc3c2C1=O (configuration not stated) | > 50
CN(C)CCN1C(=O)CCC(N2C(=O)c3cccc4cc(N)cc(c34)C2=O)C1=O (configuration not stated) | > 50
CN(C)CCN1C(=O)CCC(N2C(=O)c3cc4ccccc4cc3C2=O)C1=O (configuration not stated) | > 50

The compounds below were run on HL-60 (assay: Inhibition of okadaic acid-induced TNFalpha production in human HL60 cells at 30 uM after 16 hrs by ELISA relative to control). Settings: HL-60, 16 h, values are per cent of control.
Format: functional
Method in brief: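 HL-60 cells in RPMI 1640 with 10% fetal bovine serum, 2 mM L-glutamine and penicillin/streptomycin, 37 °C, 5% CO2. Exponential cells (5×10^5 cells/mL) given 50 nM okadaic acid plus compound (30 µM) for 16 h. Cell number and morphology checked microscopically. Supernatant TNF-α measured by human TNF-α ELISA, expressed as % of okadaic acid-only treatment (100%). At least three experiments, triplicate means.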

Structure (SMILES) | response, % of control at 30 µM [%]
CN(C)CCN1C(=O)CCC(N2C(=O)c3ccccc3C2=O)C1=O (configuration not stated) | 93
CN(C)CCN1C(=O)CCC(n2c(=O)c3cc4c(=O)n(C5CCC(=O)N(CCN(C)C)C5=O)c(=O)c4cc3c2=O)C1=O (configuration not stated) | 77
CN(CCN1C(=O)CCC(N2C(=O)c3ccccc3C2=O)C1=O)CCN1C(=O)CCC(N2C(=O)c3ccccc3C2=O)C1=O (configuration not stated) | 99
O=C1CCC(N2C(=O)c3cccc4cc([N+](=O)[O-])cc(c34)C2=O)C(=O)N1 (configuration not stated) | 47
CN(C)CCN1C(=O)CCC(N2C(=O)c3cccc4cccc(c34)C2=O)C1=O (configuration not stated) | 91
CN(C)CCN1C(=O)CCC(N2C(=O)c3cccc4cc([N+](=O)[O-])cc(c34)C2=O)C1=O (configuration not stated) | 48
Nc1cc2c3c(cccc3c1)C(=O)N(C1CCC(=O)NC1=O)C2=O (configuration not stated) | 46
NC(=O)CCC(C(=O)O)N1C(=O)c2cc3ccccc3cc2C1=O (configuration not stated) | 60
NC(=O)CCC(C(=O)O)N1C(=O)c2ccc3ccccc3c2C1=O (configuration not stated) | 111
CN(C)CCN1C(=O)CCC(N2C(=O)c3cccc4cc(N)cc(c34)C2=O)C1=O (configuration not stated) | 47
CN(C)CCN1C(=O)CCC(N2C(=O)c3cc4ccccc4cc3C2=O)C1=O (configuration not stated) | 50

Each compound was assayed on HL-60 (assay: Enhancement of 12-O-tetradecanoylphorbol-13-acetate-induced TNFalpha production in human HL60 cell at 30 uM after 16 hrs by ELISA relative to control). Settings: not given.
Format: functional
Method in brief: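 HL-60 cells in RPMI 1640 with 10% fetal bovine serum, 2 mM L-glutamine and penicillin/streptomycin, 37 °C, 5% CO2. Exponential cells (5×10^5 cells/mL) co-treated with 10 nM TPA plus compound (30 µM) for 16 h. Cell number and morphology checked microscopically. Supernatant TNF-α measured by human TNF-α ELISA, expressed as % of TPA-only treatment (100%). At least three experiments, triplicate means.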

Structure (SMILES) | Activity [%]
CN(C)CCN1C(=O)CCC(N2C(=O)c3ccccc3C2=O)C1=O (configuration not stated) | 125
CN(C)CCN1C(=O)CCC(n2c(=O)c3cc4c(=O)n(C5CCC(=O)N(CCN(C)C)C5=O)c(=O)c4cc3c2=O)C1=O (configuration not stated) | 138
CN(CCN1C(=O)CCC(N2C(=O)c3ccccc3C2=O)C1=O)CCN1C(=O)CCC(N2C(=O)c3ccccc3C2=O)C1=O (configuration not stated) | 159
O=C1CCC(N2C(=O)c3cccc4cc([N+](=O)[O-])cc(c34)C2=O)C(=O)N1 (configuration not stated) | 248
CN(C)CCN1C(=O)CCC(N2C(=O)c3cccc4cccc(c34)C2=O)C1=O (configuration not stated) | 107
CN(C)CCN1C(=O)CCC(N2C(=O)c3cccc4cc([N+](=O)[O-])cc(c34)C2=O)C1=O (configuration not stated) | 124
Nc1cc2c3c(cccc3c1)C(=O)N(C1CCC(=O)NC1=O)C2=O (configuration not stated) | 138
NC(=O)CCC(C(=O)O)N1C(=O)c2cc3ccccc3cc2C1=O (configuration not stated) | 258
NC(=O)CCC(C(=O)O)N1C(=O)c2ccc3ccccc3c2C1=O (configuration not stated) | 146
CN(C)CCN1C(=O)CCC(N2C(=O)c3cccc4cc(N)cc(c34)C2=O)C1=O (configuration not stated) | 132
CN(C)CCN1C(=O)CCC(N2C(=O)c3cc4ccccc4cc3C2=O)C1=O (configuration not stated) | 149

What follows are compounds tested on ST486 (assay: Cytotoxicity against human ST486 cells by MTT assay). Settings: not given.
Format: functional, cell-based

Structure (SMILES) | IC50 [µM]
CN(C)CCN1C(=O)CCC(N2C(=O)c3ccccc3C2=O)C1=O (configuration not stated) | > 50
CN(C)CCN1C(=O)CCC(n2c(=O)c3cc4c(=O)n(C5CCC(=O)N(CCN(C)C)C5=O)c(=O)c4cc3c2=O)C1=O (configuration not stated) | > 50
CN(CCN1C(=O)CCC(N2C(=O)c3ccccc3C2=O)C1=O)CCN1C(=O)CCC(N2C(=O)c3ccccc3C2=O)C1=O (configuration not stated) | > 50
O=C1CCC(N2C(=O)c3cccc4cc([N+](=O)[O-])cc(c34)C2=O)C(=O)N1 (configuration not stated) | > 50
CN(C)CCN1C(=O)CCC(N2C(=O)c3cccc4cccc(c34)C2=O)C1=O (configuration not stated) | > 50
CN(C)CCN1C(=O)CCC(N2C(=O)c3cccc4cc([N+](=O)[O-])cc(c34)C2=O)C1=O (configuration not stated) | > 50
Nc1cc2c3c(cccc3c1)C(=O)N(C1CCC(=O)NC1=O)C2=O (configuration not stated) | > 50
NC(=O)CCC(C(=O)O)N1C(=O)c2cc3ccccc3cc2C1=O (configuration not stated) | > 50
NC(=O)CCC(C(=O)O)N1C(=O)c2ccc3ccccc3c2C1=O (configuration not stated) | > 50
CN(C)CCN1C(=O)CCC(N2C(=O)c3cccc4cc(N)cc(c34)C2=O)C1=O (configuration not stated) | > 50
CN(C)CCN1C(=O)CCC(N2C(=O)c3cc4ccccc4cc3C2=O)C1=O (configuration not stated) | > 50

These compounds were tested on HL-60 (assay: Cytotoxicity against human HL60 cells by MTT assay). Settings: not given.
Format: functional, cell-based

Structure (SMILES) | IC50 [µM]
CN(C)CCN1C(=O)CCC(N2C(=O)c3ccccc3C2=O)C1=O (configuration not stated) | > 50
CN(C)CCN1C(=O)CCC(n2c(=O)c3cc4c(=O)n(C5CCC(=O)N(CCN(C)C)C5=O)c(=O)c4cc3c2=O)C1=O (configuration not stated) | > 50
CN(CCN1C(=O)CCC(N2C(=O)c3ccccc3C2=O)C1=O)CCN1C(=O)CCC(N2C(=O)c3ccccc3C2=O)C1=O (configuration not stated) | > 50
O=C1CCC(N2C(=O)c3cccc4cc([N+](=O)[O-])cc(c34)C2=O)C(=O)N1 (configuration not stated) | > 50
CN(C)CCN1C(=O)CCC(N2C(=O)c3cccc4cccc(c34)C2=O)C1=O (configuration not stated) | > 50
CN(C)CCN1C(=O)CCC(N2C(=O)c3cccc4cc([N+](=O)[O-])cc(c34)C2=O)C1=O (configuration not stated) | > 50
Nc1cc2c3c(cccc3c1)C(=O)N(C1CCC(=O)NC1=O)C2=O (configuration not stated) | > 50
NC(=O)CCC(C(=O)O)N1C(=O)c2cc3ccccc3cc2C1=O (configuration not stated) | > 50
NC(=O)CCC(C(=O)O)N1C(=O)c2ccc3ccccc3c2C1=O (configuration not stated) | > 50
CN(C)CCN1C(=O)CCC(N2C(=O)c3cccc4cc(N)cc(c34)C2=O)C1=O (configuration not stated) | > 50
CN(C)CCN1C(=O)CCC(N2C(=O)c3cc4ccccc4cc3C2=O)C1=O (configuration not stated) | > 50

The compounds below were run on HUVEC (assay: Cytotoxicity against HUVEC by MTT assay). Settings: Homo sapiens.
Format: cell-based

Structure (SMILES) | IC50 [µM]
CN(C)CCN1C(=O)CCC(N2C(=O)c3ccccc3C2=O)C1=O (configuration not stated) | > 50
CN(C)CCN1C(=O)CCC(n2c(=O)c3cc4c(=O)n(C5CCC(=O)N(CCN(C)C)C5=O)c(=O)c4cc3c2=O)C1=O (configuration not stated) | > 50
CN(CCN1C(=O)CCC(N2C(=O)c3ccccc3C2=O)C1=O)CCN1C(=O)CCC(N2C(=O)c3ccccc3C2=O)C1=O (configuration not stated) | > 50
O=C1CCC(N2C(=O)c3cccc4cc([N+](=O)[O-])cc(c34)C2=O)C(=O)N1 (configuration not stated) | > 50
CN(C)CCN1C(=O)CCC(N2C(=O)c3cccc4cccc(c34)C2=O)C1=O (configuration not stated) | > 50
CN(C)CCN1C(=O)CCC(N2C(=O)c3cccc4cc([N+](=O)[O-])cc(c34)C2=O)C1=O (configuration not stated) | > 50
Nc1cc2c3c(cccc3c1)C(=O)N(C1CCC(=O)NC1=O)C2=O (configuration not stated) | > 50
NC(=O)CCC(C(=O)O)N1C(=O)c2cc3ccccc3cc2C1=O (configuration not stated) | > 50
NC(=O)CCC(C(=O)O)N1C(=O)c2ccc3ccccc3c2C1=O (configuration not stated) | > 50
CN(C)CCN1C(=O)CCC(N2C(=O)c3cccc4cc(N)cc(c34)C2=O)C1=O (configuration not stated) | > 50
CN(C)CCN1C(=O)CCC(N2C(=O)c3cc4ccccc4cc3C2=O)C1=O (configuration not stated) | > 50
